Measured values published in PMC8851646 (ACS Omega, 2022).
Values after ≈ are worked out from the molar mass of the structure shown. Like-named read-outs stand apart in the source and are kept apart here.

Assays:
[1] = tested on: K. pneumoniae NB29017 co-cultured with T. pyriformis; experiment: T. pyriformis/K. pneumoniae; assay type: cell-based, Klebsiella pneumoniae; details: for activity in the Tp/Kp assay: manual pilot screens and D1 analog set
[2] = Compound stability, LC-MS of freshly dissolved powder; assay type: physicochemical; details: impure by LC–MS from freshly dissolved powder
[3] = tested on: K. pneumoniae wbbM mutant (NB29018) co-cultured with T. pyriformis; experiment: Tp/Kp co-culture assay with cell surface-defective wbbM mutant; assay type: cell-based, Klebsiella pneumoniae; details: Tp threshold 4625–18,500 Tp/mL
Red blood cell hemolysis = assay type: cell-based, sheep; details: sheep, erythrocytes from defibrinated sheep blood, pH 7.5
[4] = Cytotoxicity in K562 cells; assay type: cell-based; details: human
K. pneumoniae NB29017 [5] = experiment: Qualitative inhibition of mucoid appearance of colonies on solid LB agar; assay type: cell-based, Klebsiella pneumoniae; details: 4 fully mucoid, 0 nonmucoid, by eye
Summary of the method: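 Test compound dissolved in DMSO (12.8 mg/mL stock) and mixed into melted LB agar at 0–16 μg/mL final, then set in six-well plates. Mucoid wild-type NB29017 streaked for single colonies in each well. Plates incubated 18 h at 37 °C, then 2 h at 4 °C. Mucoid appearance scored by eye from 0 (none) to 4 (normal hypermucoid).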

K. pneumoniae NB29017 [6] = experiment: Electron microscopy of cell surface material; assay type: cell-based, Klebsiella pneumoniae; details: grown in SM medium with 32 μg/mL compound
Summary of the method: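 K. pneumoniae NB29017 grown overnight with shaking at 37 °C in 10 mL SM medium, with or without test compound at 32 μg/mL. Diluted 1:50 into the same medium and grown to OD600 of about 2. Cells pelleted at 3000g and washed in Na-cacodylate pH 7.2. Fixed 2 h at 4 °C (2.5% glutaraldehyde, 1% tannic acid, 0.1 M Na-cacodylate, pH 7.2). Pelleted, taken up in cacodylate buffer and examined by electron microscopy.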

Staphylococcus aureus = experiment: Antibacterial MIC, Gram-positive control; assay type: cell-based; details: read-out: MIC Sa
[7] = read-out: IC50 Tp/Kp, Table 1, freshly dissolved powder, top concentration 20 μM
[8] = read-out: Tp/Kp IC50, Table 2, expressed as μg/mL for comparison to agar values
[9] = read-out: Tp/Kp IC50, archived powder, side by side on the same assay plate, Tp set at 25000
[10] = read-out: Tp/Kp IC50, resynthesis batch, side by side on the same assay plate, Tp set at 25000

Row | Compound | activity in the Tp/Kp assay [1] | stability [2] | activity in the Tp/Kp wbbM assay [3] | IC50 [1, 7] | IC50 [1, 8] | IC50 [1, 9] | IC50 [1, 10] | hemolysis at 1 h (Red blood cell hemolysis) | IC50 [4] | qualitative score on solid medium (K. pneumoniae NB29017 [5]; 1 μg/mL compound in agar) | qualitative score on solid medium (K. pneumoniae NB29017 [5]; 2 μg/mL compound in agar) | qualitative score on solid medium (K. pneumoniae NB29017 [5]; 4 μg/mL compound in agar) | qualitative score on solid medium (K. pneumoniae NB29017 [5]; 8 μg/mL compound in agar) | qualitative score on solid medium (K. pneumoniae NB29017 [5]; 16 μg/mL compound in agar) | surface polysaccharide material by electron microscopy (K. pneumoniae NB29017 [6]) | MIC (Staphylococcus aureus)
1 | Oc1nc(S)nnc1-c1cccs1 [B1, OC1N=C(S)N=NC=1C2=CC=CS2] | active | – | – | – | – | – | – | – | – | – | – | – | – | – | – | –
2 | COc1nc(SC)nnc1C [Di, COc1nc(nnc1C)SC] | inactive | – | – | – | – | – | – | – | – | – | – | – | – | – | – | –
3 | Cc1cc(O)c(C)c(O)c1C(=O)O [compound 9, Cc1cc(O)c(C)c(O)c1C(O)=O] | active | – | – | – | – | – | – | – | – | – | – | – | – | – | – | –
4 | O=C(O)c1ccccc1O [compound 10, OC(=O)c1ccccc1O] | active | – | – | – | – | – | – | – | – | – | – | – | – | – | – | –
5 | Cc1cccc(O)c1C(=O)O [compound 16, Cc1cccc(O)c1C(O)=O] | active | – | – | – | – | – | – | – | – | – | – | – | – | – | – | –
6 | CCOC(=O)/C(=N\NC(N)=S)c1cccs1 [compound 25, CCOC(=O)/C(=N\NC(N)=S)/C1=CC=CS1] | – | unstable | – | – | – | – | – | – | – | – | – | – | – | – | – | –
7 | Cc1nnc(-c2ccccc2)nc1O [compound 34, Cc1nnc(nc1O)c2ccccc2] | active | – | retained activity | – | – | – | – | – | – | – | – | – | – | – | – | –
8 | Cc1nnc(SCC(=O)Nc2ccc(Br)cc2)nc1O [compound 35, Cc1nnc(nc1O)SCC(=O)Nc2ccc(Br)cc2] | active | – | retained activity | – | – | – | – | – | – | – | – | – | – | – | – | –
9 | COc1ccc(-c2csc(NC(=O)c3ccc(C(=O)Nc4nc(-c5ccc(OC)c(OC)c5)cs4)s3)n2)cc1OC [compound 62, COc1ccc(cc1OC)C5=CSC(NC(=O)C2=CC=C(S2)C(=O)NC3=NC(=CS3)c4cc(OC)c(cc4)OC)=N5] | – | – | retained potency | 1 nM | 0.001 µg/mL | 1.7 nM | 0.67 nM | 11.7% | > 210000 nM | 2 | 0 | 0 | 0 | 0 | devoid of any surface material | > 32 µg/mL
10 | CCOC(=O)c1ccc2nc(NC(=O)c3cccs3)sc2c1 [compound 64, CCOC(=O)c3ccc2N=C(NC(=O)C1=CC=CS1)Sc2c3] | – | – | retained potency | 120 nM | 0.04 µg/mL | 362 nM | 186 nM | 14.9% | > 386000 nM | 0 | 0 | 0 | 0 | 0 | – | > 128 µg/mL
11 | CCOc1ccc2nc(NC(=O)c3cc(=O)c4ccc(C)cc4o3)sc2c1 [compound 65, CCOc4ccc3N=C(NC(=O)C2=CC(=O)c1ccc(C)cc1O2)Sc3c4] | – | – | – | 70 nM | 0.03 µg/mL | – | – | 1.5% | > 168000 nM | 2 | 2 | 2 | 2 | 1 | – | > 128 µg/mL
12 | O=C(Nc1nnc(Cl)s1)c1ccco1 [compound 67, O=C(NC1=NN=C(Cl)S1)C2=CC=CO2] | – | – | – | 490 nM | 0.11 µg/mL | – | – | 1.5% | > 557000 nM | 1 | 0 | 0 | 0 | 0 | – | > 128 µg/mL
13 | Cc1cc(C)c2c(=O)cc(C(=O)Nc3nc4ccc(F)cc4s3)oc2c1 [compound 68, Cc2cc(C)c1C(=O)C=C(Oc1c2)C(=O)NC4=Nc3ccc(F)cc3S4] | – | – | – | 910 nM | – | – | – | 2.2% | > 348000 nM | 3 | 3 | 1 | 1 | 1 | – | > 128 µg/mL
14 | COc1ccc(Br)c(/C=N/NC(=O)COc2ccc(-c3ccccc3)cc2)c1 [compound 69, COc3ccc(Br)c(/C=N/NC(=O)COc1ccc(cc1)c2ccccc2)c3] | – | – | – | 50 nM | – | – | – | 4.1% | > 291000 nM | 0 | 0 | 0 | 0 | 0 | – | > 128 µg/mL
15 | O=C(/C=C/c1ccccc1)Nc1ccc(C(=O)Nc2nccs2)cc1 [compound 70, O=C(/C=C/c1ccccc1)Nc2ccc(cc2)C(=O)NC3=NC=CS3] | – | – | – | 1100 nM | – | – | – | 17.6% | > 367000 nM | 3 | 1 | 0 | 0 | 0 | – | > 128 µg/mL
16 | CC12CC3(C)CC(C(=O)O)(C1)CC(C(=O)O)(C2)C3 [compound 73, CC12CC3(C)CC(C1)(CC(C2)(C3)C(O)=O)C(O)=O] | – | – | – | 1100 nM | – | – | – | 2.8% | > 508000 nM | 4 | 3 | 3 | 3 | 2 | – | > 128 µg/mL
17 | CCOc1ccc2nc(NC(=O)c3ccc4ncsc4c3)sc2c1 [compound 74, CCOc4ccc3N=C(NC(=O)c2ccc1N=CSc1c2)Sc3c4] | – | – | – | 370 nM | – | – | – | 26.9% | > 361000 nM | 2 | 0 | 0 | 0 | 0 | – | > 128 µg/mL
18 | CCOc1cccc(C(=O)Nc2ccc(-c3nc4ccccc4[nH]3)cc2)c1 [compound 79, CCOc1cccc(c1)C(=O)Nc2ccc(cc2)C4Nc3ccccc3N=4] | – | – | – | 1330 nM | – | – | – | 40.6% | 341000 nM | 2 | 2 | 2 | 2 | – | – | > 128 µg/mL
19 | CCCCNC(=O)NS(=O)(=O)c1cccs1 [compound 82, CCCCNC(=O)NS(=O)(=O)C1=CC=CS1] | – | – | – | 2580 nM | – | – | – | 7.4% | > 489000 nM | 4 | 4 | 3 | 3 | 2 | – | > 128 µg/mL
20 | O=C(O)c1cc(Br)ccc1F [compound 166, OC(=O)c1cc(Br)ccc1F] | – | – | – | 1300 nM | – | – | – | 2.5% | > 584000 nM | – | – | – | – | – | – | > 128 µg/mL
21 | CCN(CC)/C(N)=N\c1ccc(NC(=O)c2ccc(C(=O)Nc3ccc(/N=C(\N)N(CC)CC)cc3)cc2)cc1 [compound 170, CCN(CC)/C(/N)=N/c1ccc(cc1)NC(=O)c2ccc(cc2)C(=O)Nc3ccc(cc3)\N=C(\N)/N(CC)CC] | – | – | – | 2200 nM | – | – | – | 1.9% | 102000 nM | – | – | – | – | – | – | 8 µg/mL (≈ 14.7 µM)
22 | O=[N+]([O-])c1cnc2ccc(Cl)cc2c1O [compound 182, [O-][N+](=O)c2cnc1ccc(Cl)cc1c2O] | – | – | – | 420 nM | – | – | – | 2.4% | 75400 nM | – | – | – | – | – | – | > 128 µg/mL
23 | O=C(CCCN1CCC(O)(c2ccc(Br)cc2)CC1)c1ccc(F)cc1 [compound 185, OC2(CCN(CCCC(=O)c1ccc(F)cc1)CC2)c3ccc(Br)cc3] | – | – | – | 850 nM | – | – | – | 4.5% | 16500 nM | – | – | – | – | – | – | > 128 µg/mL
24 | COC1C(OC(C)=O)CC(=O)OC(C)CC2OC2/C=C/C(=O)C(C)CC(CC=O)C1OC1OC(C)C(OC2CC(C)(O)C(OC(=O)CC(C)C)C(C)O2)C(N(C)C)C1O (centres unmarked) [compound 186, COC4C(OC2OC(C)C(OC1CC(C)(O)C(OC(=O)CC(C)C)C(C)O1)C(C2O)N(C)C)C(CC=O)CC(C)C(=O)/C=C/C3OC3CC(C)OC(=O)CC4OC(C)=O] | – | – | – | 5400 nM | – | – | – | – | 8540 nM | – | – | – | – | – | – | 2 µg/mL (≈ 2.38 µM)
25 | Cc1nc(O)n2ncc(Br)c2n1 [compound 187, CC2=NC1=C(Br)C=NN1C(O)=N2] | – | – | – | 160 nM | – | – | – | 2.5% | > 559000 nM | – | – | – | – | – | – | > 128 µg/mL
26 | C=CC1(C)CC(OC(=O)CSc2ccc(N)cc2)C2(C)C(C)CCC3(CCC(=O)C32)C(C)C1O (centres unmarked) [compound 191, C=CC4(C)CC(OC(=O)CSc1ccc(N)cc1)C2(C)C(C)CCC3(CCC(=O)C23)C(C)C4O] | – | – | – | 3220 nM | – | – | – | 2% | 35800 nM | – | – | – | – | – | – | ≤ 0.06 µg/mL
